High-throughput results as filed in PubChem BioAssay.
DNMT1 inh: inhibitors of human DNMT1. P26358. DNMT1 molecular beacon, Hinp1I cleavage, fluorescence. inhibition (reported as % activation of signal), % at 10 µM. 0.83% of 360,000 active; in the data active = inhibition above about 50%
SUMO1 PPI mod: SUMO1-SIM interaction modulation | 0.33% of 360,000 active | inhibition, % at 20 µM | SUMO1 binding to a labelled peptide, TR-FRET, 1 h; in the data active = inhibition above about 37%
Target sequence (P63165 whole entry, looked up): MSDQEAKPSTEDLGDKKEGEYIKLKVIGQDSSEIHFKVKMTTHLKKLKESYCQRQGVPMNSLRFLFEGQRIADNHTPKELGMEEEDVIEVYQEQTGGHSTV
Rpn11 block: Rpn11 (human) deubiquitinase inhibition; O00487; human 26S proteasome, Ub4-pepOG fluorescence polarization; 20S core pre-blocked with epoxomicin; inhibition, % at 20 µM; 0.59% of 360,000 active;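 active = inhibition at 20 µM, scaled to each plate's controls, above about 33%, limit read from the data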
Target sequence (O00487 whole entry, looked up): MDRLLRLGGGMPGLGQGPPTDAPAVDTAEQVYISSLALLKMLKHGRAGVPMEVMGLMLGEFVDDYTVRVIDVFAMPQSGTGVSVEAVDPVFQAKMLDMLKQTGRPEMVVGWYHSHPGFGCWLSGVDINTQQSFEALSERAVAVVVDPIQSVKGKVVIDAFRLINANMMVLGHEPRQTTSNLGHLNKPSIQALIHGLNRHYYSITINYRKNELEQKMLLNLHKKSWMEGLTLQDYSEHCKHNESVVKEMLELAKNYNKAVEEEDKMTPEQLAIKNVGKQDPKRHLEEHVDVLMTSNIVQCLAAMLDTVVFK
STEP inh: STEP (human) phosphatase inhibition. P54829. recombinant STEP, OMFP fluorogenic substrate, fluorescence. inhibition, % at 20 µM. 0.25% of 360,000 active;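 active = inhibition at 20 µM, scaled per plate between control wells, above about 37%, limit read from the data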;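 also: 0% = DMSO with enzyme and substrate and 100% = substrate only without enzyme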
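Test system: STEP tyrosine phosphatase / Reagent: OMFP at 25 µM / Doses: 20 µM, 1% DMSO / Read-out: percent inhibition scaled to no-enzyme and uninhibited-enzyme controls, plate-pattern corrected / Detection: FITC-channel fluorescence of OMFP product / Medium: Bis-Tris buffer pH 6.0, 2.5 mM DTT, 0.005% Tween 20 / Schedule: 20 min at room temperature, dark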
Scp-1 inhibitor: Scp-1 (human) phosphatase inhibition; Q9GZU7; Recombinant Scp1, phosphopeptide, malachite green phosphate absorbance; inhibition, % at 20 µM; 0.88% of 340,000 active;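 active = inhibition above about 50% at 20 µM, limit read from the data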;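 also: plate controls were DMSO wells with enzyme for no effect and wells lacking enzyme for full effect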
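Material – SCP-1 phosphatase catalytic domain, residues 76-261 · Buffer or medium – Acidic Tris acetate buffer with magnesium and detergent · Also added – Phospho 17-mer peptide substrate · Compound – single 20 µM dose, 1% DMSO · Times – 45 min room-temperature reaction, 5 min colour, 30 min stabiliser · Technique – Phosphate-binding colour reagent, absorbance read at 630 nm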
LMPTP inh: LMPTP (human) inhibition | 0.22% of 360,000 active | recombinant LMPTP-A, OMFP fluorogenic substrate, fluorescence intensity | inhibition, % at 20 µM | P24666;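 active = compounds that cut the enzyme signal by at least half of the control window in the single-dose screen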;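 also: plate controls were DMSO wells with enzyme plus substrate for no effect and substrate without enzyme for full effect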
Target sequence (P24666 whole entry, looked up): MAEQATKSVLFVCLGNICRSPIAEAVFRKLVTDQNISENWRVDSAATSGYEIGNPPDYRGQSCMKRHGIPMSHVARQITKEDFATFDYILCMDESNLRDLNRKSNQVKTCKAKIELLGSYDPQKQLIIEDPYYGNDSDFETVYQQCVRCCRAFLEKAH
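Test system: LMPTP-A phosphatase enzyme; input: 0.625 nM LMPTP-A final; reagent: OMFP substrate, 400 µM final; compound dosing: 20 µM single dose, 3% DMSO; incubation: 50 min dark incubation at room temperature; measured by: endpoint fluorescence intensity from OMFP dephosphorylation; measure: % inhibition relative to no-enzyme and uninhibited control wells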
Starred values were filed as active, the others as inactive; nt = no result given. An excerpt weighted towards active compounds, which were near 2.3% of everything screened.

SMILES | DNMT1 inh | SUMO1 PPI mod | Rpn11 block | STEP inh | Scp-1 inhibitor | LMPTP inh
CCn1cc(C(=O)O)c(=O)c2cc(F)c(N3CCN(C(=S)NC(=O)c4cccc(F)c4)CC3)cc21 | 2 | 4 | -6 | -2 | -25 | 66*
O=C(c1ccc2nc(-c3ccco3)c(-c3ccco3)nc2c1)N1CCN(c2ncccn2)CC1 | 28 | 34 | -37 | 9 | 95* | 26
Cc1cnc(=O)[nH]c1SCc1cccc([N+](=O)[O-])c1 | 0 | -24 | 1 | 1 | 0 | 0
Cc1cc(C(=O)Nc2cccc(O)c2)c(C)o1 | -6 | 37* | 0 | 0 | 0 | 1
O=C(NC1CCCC1)C(c1ccncc1)N(C(=O)Cc1cccs1)c1ccc(F)cc1 (stereo unspecified) | 1 | 10 | 2 | -1 | -10 | 1
O=C(N/N=C\C=C\c1ccc([N+](=O)[O-])o1)c1cccs1 | 81* | 9 | 6 | 12 | 57* | 6
C/C=C\C(=O)Nc1cccc(C2=NOC3(C2)C[C@@H](C(N)=O)N(C(=O)C2(C)CC2)C3)c1 (stereo partly specified) | 5 | 1 | -1 | 0 | 0 | -2
O=[N+]([O-])c1ccc(C(O)CN2CCOCC2)cc1 (stereo unspecified) | 0 | -12 | 5 | -1 | -9 | -1
COc1cc2c(cc1OC)/C(=C/C(=O)c1ccc(OC)c([N+](=O)[O-])c1)NCC2 | -12 | 42* | 13 | 3 | -6 | 2
CCOC(=O)C1(CC2CC2)CCN(C(=O)c2ocnc2C)CC1 | -6 | 0 | 2 | 2 | 14 | -2
Cc1ccc(S(=O)(=O)N2[C@@H](c3ccc(C(C)(C)C)cc3)C(C(=O)O)=CC[C@H]2c2ccc(Cl)c(Cl)c2)cc1 | 37 | 43* | 17 | -1 | -14 | 2
CCOC(=O)c1ccc2c(c1)nc(-c1ccc(F)cc1)c1nccn12 | 18 | 48* | -1 | -1 | -1 | -1
CCOC(=O)Cc1csc(N/N=C/c2cccc([N+](=O)[O-])c2)n1 | 0 | -10 | -2 | 1 | 1 | 0
CC1CCN(C(=O)COC(=O)c2c[nH]c3ccccc23)CC1 | -1 | 4 | -8 | 2 | -9 | 0
COc1cccc(-c2nc(NC3CCCC3)c3ccccc3n2)c1O | -8 | 9 | 2 | 0 | -4 | 10
CC(C)C(NC(=O)c1ccc(C(C)(C)C)cc1)C(=O)N1CCC(C(N)=O)CC1 (stereo unspecified) | 5 | -1 | 4 | -2 | -5 | -2
Cc1ccc2[nH]c(C(=O)NN=C3CCCCC3)c(-c3ccccc3)c2c1 | -2 | 1 | -3 | -3 | 4 | 0
C/C(CC(=O)NCc1ccco1)=N\NC(=O)C(c1ccccc1)c1ccccc1 | -2 | 49* | 1 | -2 | -3 | 2
C[C@H](CO)N1C[C@H](C)[C@@H](CN(C)C(=O)NC2CCCCC2)Oc2ccc(NS(C)(=O)=O)cc2C1=O | 5 | 3 | -4 | -3 | 46 | -2
CC1(C(=O)Nc2ccc3c(c2)OCCO3)CSCC(=O)N1Cc1ccco1 (stereo unspecified) | nt | 0 | nt | nt | nt | 0
CCN(CC)CCNC(=O)C1(c2ccccc2)CCCCC1 | -1 | 47* | 3 | -2 | -7 | 14
CC1(C)CC(NC(=O)C2CCN(S(=O)(=O)c3ccc(Cl)c(C(F)(F)F)c3)CC2)CC(C)(C)N1 | 6 | 3 | 6 | 0 | -8 | -1
CC(C)C(=O)NNS(=O)(=O)c1ccccc1 | 3 | 44* | -6 | 2 | 4 | -1
CN1C(=O)/C(=C/c2ccc(C(=O)Nc3ccc(O)cc3C(=O)O)cc2)SC1=S | -5 | 33 | 1 | 98* | 47 | 19
CN(C)c1ccc(/C=C/c2ccc3ccccc3[n+]2C)cc1 | 1 | -38 | 35 | 13 | 66* | 46
SMILES | DNMT1 inh | SUMO1 PPI mod | Rpn11 block | STEP inh | Scp-1 inhibitor | LMPTP inh
CC1CCCCN1C(=O)COc1ccccc1F (stereo unspecified) | -3 | -1 | -3 | 0 | -4 | 0
Cc1cc(C)cc(OCC(=O)Nc2ccc(N3CCCC3)cc2)c1 | 65* | 3 | 34 | 6 | 2 | 10
Cc1cc(=O)[nH]c2ccccc12 | 1 | -2 | 4 | 1 | -10 | -1
O=C(O)c1cccc(Nc2nc(-c3ccc([N+](=O)[O-])cc3)nc3ccccc23)c1 | -10 | -1 | 8 | 13 | 41 | 52*
Cc1cccc(C(=O)O/N=C(/c2ccccc2)c2ccncc2)c1 | -1 | 40* | 0 | 4 | 4 | 1
C/C=C/COC(=O)c1[nH]c2c(c1C)C(=O)CC(c1ccco1)C2 (stereo unspecified) | 37 | 14 | -12 | 0 | 52* | 61*
CCN(C(=O)N1CCOCC1)c1ccccc1C | 0 | 2 | 0 | 2 | -7 | 0
COC(=O)c1ccc(NC(=S)NC2CCc3ccccc32)cc1 (stereo unspecified) | -3 | 2 | -1 | 1 | 3 | 0
C(=C\c1ccccn1)/c1cccnc1 | 0 | -19 | 3 | -2 | nt | 0
COc1ccc(NC(=O)NC2(C(=O)N3CCN(C)CC3)CCCCC2)cc1 | 2 | 6 | -3 | 0 | -10 | -1
O=C(COC(=O)c1ccc(F)c(S(=O)(=O)N2CCOCC2)c1)Nc1ccc2[nH]c(=O)[nH]c2c1 | -1 | 61* | -2 | -2 | -2 | -2
O=C(O)c1cc(O)c2c(c1)[C@@H]([C@H]1c3cc(C(=O)O)cc(O)c3C(=O)c3c(O[C@@H]4O[C@H](CO)[C@@H](O)[C@H](O)[C@H]4O)cccc31)c1cccc(O[C@@H]3O[C@H](CO)[C@@H](O)[C@H](O)[C@H]3O)c1C2=O | nt | nt | nt | nt | 86* | nt
Cc1nc(NC(=O)c2ccccc2)sc1-c1csc(NCc2ccco2)n1 | -22 | 15 | 45* | 2 | 2 | 1
Cc1ccc(C(C)C)c(OCC(=O)NNC(=O)Cn2[nH]c(=O)c3ccccc3c2=O)c1 | -3 | 0 | -1 | 0 | -8 | 0
O=C(COC(=O)c1ccc(Br)o1)Nc1ccc2[nH]c(=O)[nH]c2c1 | 8 | 39* | 5 | 2 | 1 | -1
Cc1noc(C)c1NC(=O)N(C)C[C@H]1Oc2c(NC(=O)C3CC3)cccc2C(=O)N([C@H](C)CO)C[C@@H]1C | 3 | 9 | 2 | 0 | 0 | 0
C=C1c2cccc(O)c2C(=O)C2C(=O)[C@]3(O)C(=O)C(C(N)=O)C(=O)[C@@H](N(C)C)[C@@H]3[C@@H](O)[C@H]12 (stereo partly specified) | 94* | 73* | 22 | 53* | 60* | 81*
Nc1nccnc1C(=O)OCC(=O)Nc1ccc2[nH]c(=O)[nH]c2c1 | 2 | 80* | -34 | 2 | 10 | 3
O=C(Nc1ccccc1C(=O)NC1CC1)c1ccc([N+](=O)[O-])o1 | 19 | -33 | 2 | 11 | 47 | 1
COc1cc(N=c2ssnc2Cl)cc(OC)c1OC | 0 | -4 | -4 | 12 | -4 | 57*
CN1CCc2cc3c(c4c2[C@H]1[C@H](O)c1ccccc1-4)OCO3 | 70* | -36 | -62 | 0 | -6 | 4
